According to ChEMBL document CHEMBL1135913, “Structure-based design, synthesis, and biological evaluation of irreversible human rhinovirus 3C protease inhibitors. 6. Structure-activity studies of orally bioavailable, 2-pyridone-containing peptidomimetics” (J Med Chem, 2002):

Key:
[1] = biological target: T1, Human rhinovirus A protease (Human rhinovirus sp., UniProt Q4U254); experiment: Inhibition of HRV Protease 3CP (serotype 14).; parameters: species or system Rhinovirus B
T1 sequence (Q4U254 whole entry): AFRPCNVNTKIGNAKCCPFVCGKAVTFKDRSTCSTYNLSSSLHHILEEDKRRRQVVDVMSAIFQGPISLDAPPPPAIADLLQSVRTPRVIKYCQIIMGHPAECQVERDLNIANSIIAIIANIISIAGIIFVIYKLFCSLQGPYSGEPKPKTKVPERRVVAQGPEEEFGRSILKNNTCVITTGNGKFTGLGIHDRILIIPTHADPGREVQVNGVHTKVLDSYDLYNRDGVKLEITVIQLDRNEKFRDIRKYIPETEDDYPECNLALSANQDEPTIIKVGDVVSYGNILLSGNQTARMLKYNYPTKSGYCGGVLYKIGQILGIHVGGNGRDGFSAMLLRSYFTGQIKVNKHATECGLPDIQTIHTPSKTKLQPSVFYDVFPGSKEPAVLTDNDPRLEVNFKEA

[2] = biological target: T2, Human rhinovirus A protease (Human rhinovirus sp.) (UniProt Q4U254); experiment: (§1) cytotoxicity against HRV Protease 3CP (serotype 14)
T2 sequence (whole entry): T1 sequence (Q4U254 whole entry)

[3] = biological target: T2, Human rhinovirus A protease (Human rhinovirus sp.); experiment: Inhibitory activity against Human Rhinovirus Protease 3C (serotype 14); settings: Rhinovirus B
[4] = Loss of compound (%metabolized) after 30 min exposure to human liver microsomes; type: ADME, Microsome; settings: read-out: Metabolism
Procedure, shortened: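 Pooled human liver microsomes (1 mg/mL, 6–8 livers) with 2 mM NADPH in 100 mM potassium phosphate pH 7.4 were preincubated 1 min at 37 °C. Compound was added at 25 μM and incubated 30 min, then quenched with acetonitrile. Loss was measured against time-zero controls by reversed-phase HPLC with UV at 215 nm.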

[5] = biological target: T2, Human rhinovirus A protease (Human rhinovirus sp.); experiment: cytotoxicity against HRV Protease 3CP (serotype 1A); type: functional
[6] = biological target: T2, Human rhinovirus A protease (Human rhinovirus sp.); experiment: cytotoxicity against HRV Protease 3CP (serotype 10); type: functional
[7] = biological target: T2, Human rhinovirus A protease (Human rhinovirus sp.); experiment: as §1; type: functional
[8] = biological target: T2, Human rhinovirus A protease (Human rhinovirus sp.); experiment: cytotoxicity against HRV Protease 3CP (serotype 10),; type: functional
[9] = biological target: T2, Human rhinovirus A protease (Human rhinovirus sp.); experiment: cytotoxicity against HRV Protease 3CP (serotype 1A),; type: functional
[10] = biological target: T2, Human rhinovirus A protease (Human rhinovirus sp.); experiment: cytotoxicity against HRV Protease 3CP (serotype 14),; type: functional

**Q.** For `Cc1cc(CCCOc2c(C)cc(-c3noc(C(F)(F)F)n3)cc2C)on1` [PLECONARIL], which EC50 [1] is on record?
**A.** 58 nM

**Q.** What about the CC50 [2] of the same compound?
**A.** > 10 µM

**Q.** Which results are given for `CCOC(=O)/C=C/[C@H](C[C@@H]1CCNC1=O)NC(=O)[C@H](Cc1ccc(F)cc1)n1cccc(NC(=O)c2cc(C)on2)c1=O`?
**A.** EC50 [1]: 2 nM; K obs / 1 [3]: 1.25e+06 M⁻¹ s⁻¹; metabolised at 0.5 h [4]: 95%; CC50 [5]: > 10 µM; CC50 [6]: > 10 µM; CC50 [7]: > 10 µM

**Q.** Which EC50 [1] does the source give for `CCOC(=O)/C=C/[C@H](CCC(N)=O)NC(=O)[C@H](Cc1ccccc1)n1cccc(NC(=O)C2CCCO2)c1=O` (stereo partly specified) here?
**A.** 1780 nM

**Q.** What about the K obs / 1 [3] of the same compound?
**A.** 3750 M⁻¹ s⁻¹

**Q.** And the CC50 [2]?
**A.** > 10 µM

**Q.** For `CCOC(=O)/C=C/[C@H](CCC(N)=O)NC(=O)Cn1cccc(NC(=O)OCc2ccccc2)c1=O`, which EC50 [1] is on record?
**A.** > 10000 nM

**Q.** And the CC50 [2]?
**A.** > 10 µM

**Q.** With `CCOC(=O)/C=C/[C@H](CCC(N)=O)NC(=O)[C@H](Cc1ccccc1)n1ccc(C)c(NC(=O)c2cc(C)on2)c1=O` as the compound, how does the K obs / 1 [3] read?
**A.** 116000 M⁻¹ s⁻¹

**Q.** Which EC50 [1] does the source give for `CCOC(=O)/C=C/[C@H](CCC(N)=O)NC(=O)[C@H](CC1CCCCC1)n1cccc(NC(=O)OCc2ccccc2)c1=O` here?
**A.** 178 nM

**Q.** And the K obs / 1 [3]?
**A.** 6500 M⁻¹ s⁻¹

**Q.** What about the CC50 [2] of the same compound?
**A.** > 10 µM

**Q.** What does the source list for `CCOC(=O)c1ccc(OCCC2CCN(c3ccc(C)nn3)CC2)cc1` [PIRODAVIR]?
**A.** EC50 [1]: 44 nM; CC50 [2]: > 10 µM

**Q.** Which results are given for `CCOC(=O)/C=C/[C@H](CCC(N)=O)NC(=O)[C@H](Cc1ccccc1)n1cccc(NC(=O)C2SCCS2)c1=O`?
**A.** EC50 [1]: 104 nM; K obs / 1 [3]: 114000 M⁻¹ s⁻¹; CC50 [5]: > 10 µM; CC50 [6]: > 10 µM; CC50 [7]: > 10 µM

**Q.** What does the source list for `CCOC(=O)/C=C/[C@H](CCC(N)=O)NC(=O)[C@H](Cc1ccc(F)c(F)c1)n1cccc(NC(=O)OCc2ccccc2)c1=O`?
**A.** EC50 [1]: 3 nM; K obs / 1 [3]: 193000 M⁻¹ s⁻¹; CC50 [8]: > 10 µM; CC50 [9]: > 10 µM; CC50 [10]: > 10 µM

**Q.** Which results are given for `CCOC(=O)/C=C/[C@H](C[C@@H]1CCNC1=O)NC(=O)[C@H](Cc1ccccc1)n1cccc(NC(=O)OCc2ccccc2)c1=O`?
**A.** K obs / 1 [3]: 380000 M⁻¹ s⁻¹; CC50 [7]: > 1 µM

**Q.** For `CCOC(=O)/C=C/[C@H](CCC(N)=O)NC(=O)[C@H](Cc1ccc(F)cc1)n1cccc(NC(=O)OCc2ccccc2)c1=O`, which EC50 [1] is on record?
**A.** 14 nM

**Q.** What about the K obs / 1 [3] of the same compound?
**A.** 81400 M⁻¹ s⁻¹

**Q.** And the CC50 [8]?
**A.** > 10 µM

**Q.** And the CC50 [9]?
**A.** > 10 µM

**Q.** What about the CC50 [10] of the same compound?
**A.** > 320 µM
